For data set [1], the species on record is Mus musculus. In words: In vitro biotransformation of compound along with coformycin in mice liver homogenate 9-(beta-D-arabinifuranosyl)adenine(ara-A) analyte. It counts as ADME. The essentials: (§1)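 Mouse liver washed in cold saline, homogenized with 1 or 1.5 weight equiv water; homogenate incubated at 37 °C with substrate (initial 100 µg/mL; coformycin co-incubated where stated), water-bath shaker, blank half kept. Samples at 0, 5, 15, 30 min and 1–5 h; acetonitrile precipitation with AzdU internal standard, gradient HPLC-UV for ara-H, ara-A and 6-AAP. Kel and T1/2 are averages of two studies.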

A short description of data set [2]: Pharmacokinetic parameter after dosing of 100 mg/kg of compound administered orally in brain. It counts as ADME, organism-based. Also noted: dose 100 mg/kg, route oral. The note with it: in vivo, po. The essentials: (§2)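 Female NIH Swiss mice (24–28 g) dosed 100 mg/kg, iv or po by line. At least three mice were sacrificed per time point, 0.08–6 h, and whole brains were frozen at -20 °C. Extracts were assayed by HPLC-UV with AzdU internal standard. Noncompartmental analysis: linear trapezoidal AUC extrapolated to infinity, T1/2 = 0.693/λz, relative exposure re = AUC brain/AUC serum.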

Data set [3] is described as follows: Pharmacokinetic parameter after dosing of 100 mg/kg of compound administered intravenously in brain. It counts as ADME, organism-based. Also on record: dose 100 mg/kg, route intravenous. The note with it: in vivo, iv. The essentials:
as §2

The species named for data set [4] is Mus musculus. In words: In vitro biotransformation of compound in mice liver homogenate 9-(beta-D-arabinifuranosyl)-6-hypoxanthine(ara-H) analyte. It counts as ADME. The essentials: as §1
For data set [5], the species on record is Mus musculus. Put plainly: In vitro biotransformation of compound in mice liver homogenate 9-(beta-D-arabinifuranosyl)adenine(ara-A) analyte. It counts as ADME. The method in brief: as §1
Data set [6] is filed under the species Mus musculus. Put plainly: In vitro biotransformation of compound in mice liver homogenate 9-(beta-D-arabinifuranosyl)[…] analyte. It counts as ADME. The essentials:
as §1

On to `OC[C@H]1O[C@@H](n2cnc3c2NC=NC[C@H]3O)[C@H](O)[C@@H]1O.[N-]=[N+]=Nc1ncnc2c1ncn2[C@@H]1O[C@H](CO)[C@@H](O)[C@@H]1O`, for which, in the data set listed under Mus musculus [1], the Kel is 0.27 h⁻¹ and the T1/2 was 2.58 h.

Turning to `[N-]=[N+]=Nc1ncnc2c1ncn2[C@@H]1O[C@H](CO)[C@@H](O)[C@@H]1O`, the Activity is 0.3 in data set [2] and 0.02 in data set [3]. The Kel was 0.26 h⁻¹ in the data set listed under Mus musculus [4] and 0.48 h⁻¹ in the data set listed under Mus musculus [5]. Also, the T1/2 in the data set filed under Mus musculus [4] came out at 2.45 h; in the data set filed under Mus musculus [5], 1.46 h.

With `Nc1ncnc2c1ncn2[C@@H]1O[C@H](CO)[C@@H](O)[C@@H]1O` [VIDARABINE], the Activity in data set [2] is on record as 1.35. Moreover, the Activity in data set [3] is reported as 0.05. For the same molecule, in the data set listed under Mus musculus [6], the Kel amounted to 0.31 h⁻¹ and the T1/2 is 2.24 h.

The record behind these values is ChEMBL document CHEMBL1129460, “Synthesis, biotransformation, and pharmacokinetic studies of 9-(beta-D-arabinofuranosyl)-6-azidopurine: a prodrug for ara-A designed to utilize the azide reduction pathway” (J Med Chem, 1996).
